Reference: ChEMBL document CHEMBL5724801, “EUbOPEN Chemogenomics Library - Multiplex” (2024)
Values joined by “and” are separate entries in the source; they are usually repeats but may differ in a detail not shown here. Equal values may be shown once.

Tests used:
Fibroblast = experiment: Multiplex assay against human fibroblast; assay type: toxicity, cell-based
Summary of the method: (§1)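 Tubulin, mitochondrial-mass and membrane-permeability phenotypes are per cents of healthy-nucleus cells. Cells were gated by CellPathfinder machine learning into Hoechst high-intensity objects or normal cells, normal cells into healthy, pyknosed or fragmented nuclei, and pyknosed cells into mitotic or apoptotic. Before that, live cells stained at seeding with Hoechst33342, BioTracker Green Microtubule Cytoskeleton Dye, MitoTracker Red and Annexin V Alexa Fluor 680 were imaged on a CQ1 microscope at 37°C and 5% CO2 after compound addition.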

HEK-293T = experiment: Multiplex assay against HEK293T; assay type: toxicity, cell-based; conditions: human; summary of the method: as §1
[1] = 12 h, 1 µM, compound concentration 1 uM
[2] = 12 h, 10 µM, compound concentration 10 uM
[3] = 24 h, 1 µM, compound concentration 1 uM
[4] = 24 h, 10 µM, compound concentration 10 uM
[5] = 48 h, 1 µM, compound concentration 1 uM
[6] = 48 h, 10 µM, compound concentration 10 uM

Compound: CCc1cc2cc(NS(=O)(=O)c3ccc(C#N)cc3)ccc2n(CC)c1=O
- Population Apoptotic (%) (Fibroblast; [1]): 42%
- Population Fragmented Nuclei (%) (Fibroblast; [1]): 16% and 27%
- Population Healthy Nuclei (%) (Fibroblast; [1]): 64% and 40%
- Population Hoechst High Intensity Objects (%) (Fibroblast; [1]): 1% and 6%
- Population Membrane Permeable-Phenotype (%) (Fibroblast; [1]): 1% and 9%
- Population Mitochondria Different-Phenotype (%) (Fibroblast; [1]): 3% and 7%
- Population Mitotic Cells (%) (Fibroblast; [1]): 57%
- Population Normal (%) (Fibroblast; [1]): 98% and 93%
- Population Pyknosed Nuclei (%) (Fibroblast; [1]): 18% and 32%
- Population Tubulin-Different-Phenotype (%) (Fibroblast; [1]): 24% and 39%
- Total Cell Count (Fibroblast; [1]): 157 and 173
- Population Apoptotic (%) (Fibroblast; [2]): 42% and 18%
- Population Fragmented Nuclei (%) (Fibroblast; [2]): 18% and 19%
- Population Healthy Nuclei (%) (Fibroblast; [2]): 54% and 43%
- Population Hoechst High Intensity Objects (%) (Fibroblast; [2]): 1% and 5%
- Population Mitochondria Different-Phenotype (%) (Fibroblast; [2]): 5% and 6%
- Population Mitotic Cells (%) (Fibroblast; [2]): 57% and 81%
- Population Normal (%) (Fibroblast; [2]): 98% and 94%
- Population Pyknosed Nuclei (%) (Fibroblast; [2]): 26% and 37%
- Population Tubulin-Different-Phenotype (%) (Fibroblast; [2]): 65% and 74%
- Total Cell Count (Fibroblast; [2]): 133 and 153
- Population Apoptotic (%) (Fibroblast; [3]): 53% and 43%
- Population Fragmented Nuclei (%) (Fibroblast; [3]): 19% and 26%
- Population Healthy Nuclei (%) (Fibroblast; [3]): 63% and 48%
- Population Hoechst High Intensity Objects (%) (Fibroblast; [3]): 5% and 6%
- Population Membrane Permeable-Phenotype (%) (Fibroblast; [3]): 1% and 9%
- Population Mitochondria Different-Phenotype (%) (Fibroblast; [3]): 4% and 8%
- Population Mitotic Cells (%) (Fibroblast; [3]): 46% and 56%
- Population Normal (%) (Fibroblast; [3]): 94% and 93%
- Population Pyknosed Nuclei (%) (Fibroblast; [3]): 17% and 25%
- Population Tubulin-Different-Phenotype (%) (Fibroblast; [3]): 26% and 51%
- Total Cell Count (Fibroblast; [3]): 157 and 164
- Population Apoptotic (%) (Fibroblast; [4]): 50% and 32%
- Population Fragmented Nuclei (%) (Fibroblast; [4]): 19% and 22%
- Population Healthy Nuclei (%) (Fibroblast; [4]): 58% and 38%
- Population Hoechst High Intensity Objects (%) (Fibroblast; [4]): 2% and 9%
- Population Membrane Permeable-Phenotype (%) (Fibroblast; [4]): 1% and 6%
- Population Mitochondria Different-Phenotype (%) (Fibroblast; [4]): 6% and 12%
- Population Mitotic Cells (%) (Fibroblast; [4]): 50% and 67%
- Population Normal (%) (Fibroblast; [4]): 97% and 90%
- Population Pyknosed Nuclei (%) (Fibroblast; [4]): 22% and 39%
- Population Tubulin-Different-Phenotype (%) (Fibroblast; [4]): 59% and 72%
- Total Cell Count (Fibroblast; [4]): 130 and 145
- Population Apoptotic (%) (Fibroblast; [5]): 52% and 37%
- Population Fragmented Nuclei (%) (Fibroblast; [5]): 24% and 33%
- Population Healthy Nuclei (%) (Fibroblast; [5]): 59% and 50%
- Population Hoechst High Intensity Objects (%) (Fibroblast; [5]): 3% and 5%
- Population Membrane Permeable-Phenotype (%) (Fibroblast; [5]): 0% and 12%
- Population Mitochondria Different-Phenotype (%) (Fibroblast; [5]): 4% and 8%
- Population Mitotic Cells (%) (Fibroblast; [5]): 47% and 62%
- Population Normal (%) (Fibroblast; [5]): 96% and 94%
- Population Pyknosed Nuclei (%) (Fibroblast; [5]): 15% and 16%
- Population Tubulin-Different-Phenotype (%) (Fibroblast; [5]): 27% and 60%
- Total Cell Count (Fibroblast; [5]): 150 and 156
- Population Apoptotic (%) (Fibroblast; [6]): 60%
- Population Fragmented Nuclei (%) (Fibroblast; [6]): 17% and 30%
- Population Healthy Nuclei (%) (Fibroblast; [6]): 62% and 48%
- Population Hoechst High Intensity Objects (%) (Fibroblast; [6]): 1% and 7%
- Population Mitochondria Different-Phenotype (%) (Fibroblast; [6]): 12% and 7%
- Population Mitotic Cells (%) (Fibroblast; [6]): 40% and 39%
- Population Normal (%) (Fibroblast; [6]): 98% and 92%
- Population Pyknosed Nuclei (%) (Fibroblast; [6]): 19% and 20%
- Population Tubulin-Different-Phenotype (%) (Fibroblast; [6]): 61% and 69%
- Total Cell Count (Fibroblast; [6]): 129 and 145
- Population Apoptotic (%) (HEK-293T; [1]): 43% and 40%
- Population Fragmented Nuclei (%) (HEK-293T; [1]): 8% and 7%
- Population Healthy Nuclei (%) (HEK-293T; [1]): 78%
- Population Hoechst High Intensity Objects (%) (HEK-293T; [1]): 9% and 7%
- Population Membrane Permeable-Phenotype (%) (HEK-293T; [1]): 0%
- Population Mitochondria Different-Phenotype (%) (HEK-293T; [1]): 37% and 64%
- Population Mitotic Cells (%) (HEK-293T; [1]): 56% and 59%
- Population Normal (%) (HEK-293T; [1]): 90% and 92%
- Population Pyknosed Nuclei (%) (HEK-293T; [1]): 12% and 14%
- Population Tubulin-Different-Phenotype (%) (HEK-293T; [1]): 28% and 29%
- Total Cell Count (HEK-293T; [1]): 411 and 338
- Population Apoptotic (%) (HEK-293T; [2]): 38% and 65%
- Population Fragmented Nuclei (%) (HEK-293T; [2]): 7% and 6%
- Population Healthy Nuclei (%) (HEK-293T; [2]): 80% and 69%
- Population Hoechst High Intensity Objects (%) (HEK-293T; [2]): 7% and 16%
- Population Membrane Permeable-Phenotype (%) (HEK-293T; [2]): 0%
- Population Mitochondria Different-Phenotype (%) (HEK-293T; [2]): 47% and 71%
- Population Mitotic Cells (%) (HEK-293T; [2]): 61% and 34%
- Population Normal (%) (HEK-293T; [2]): 92% and 83%
- Population Pyknosed Nuclei (%) (HEK-293T; [2]): 12% and 23%
- Population Tubulin-Different-Phenotype (%) (HEK-293T; [2]): 48% and 41%
- Total Cell Count (HEK-293T; [2]): 404 and 291
- Population Apoptotic (%) (HEK-293T; [3]): 29% and 43%
- Population Fragmented Nuclei (%) (HEK-293T; [3]): 8% and 7%
- Population Healthy Nuclei (%) (HEK-293T; [3]): 80% and 84%
- Population Hoechst High Intensity Objects (%) (HEK-293T; [3]): 5%
- Population Membrane Permeable-Phenotype (%) (HEK-293T; [3]): 1% and 0%
- Population Mitochondria Different-Phenotype (%) (HEK-293T; [3]): 19% and 44%
- Population Mitotic Cells (%) (HEK-293T; [3]): 70% and 56%
- Population Normal (%) (HEK-293T; [3]): 94%
- Population Pyknosed Nuclei (%) (HEK-293T; [3]): 11% and 7%
- Population Tubulin-Different-Phenotype (%) (HEK-293T; [3]): 18% and 22%
- Total Cell Count (HEK-293T; [3]): 510 and 403
